ASAP1 inh: blocks human ASAP1-stimulated Arf1 GTP hydrolysis; GDP FP detection; inhibition, % at 16.5 µM; 360,000 tested, 0.19% active; in the data active = inhibition above about 25%;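 note: 0% = vehicle with enzyme and substrate and 100% = no enzyme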
Target sequence (Q9ULH1 325-724 limits assumed): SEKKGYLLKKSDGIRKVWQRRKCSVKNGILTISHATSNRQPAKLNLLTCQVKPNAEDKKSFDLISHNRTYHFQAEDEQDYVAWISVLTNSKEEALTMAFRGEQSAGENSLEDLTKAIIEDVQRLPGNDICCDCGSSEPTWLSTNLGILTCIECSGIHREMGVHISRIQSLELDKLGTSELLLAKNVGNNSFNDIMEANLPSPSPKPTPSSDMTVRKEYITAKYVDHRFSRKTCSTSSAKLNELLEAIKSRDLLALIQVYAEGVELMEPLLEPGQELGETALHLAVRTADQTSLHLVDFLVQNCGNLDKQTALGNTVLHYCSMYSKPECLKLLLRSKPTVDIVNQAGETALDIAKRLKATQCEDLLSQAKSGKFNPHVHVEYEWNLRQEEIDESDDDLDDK
sPLA2-III inh: Inhibits HGIII-sPLA2 liposome hydrolysis, primary screen. QFRET BODIPY PC-A2 liposome hydrolysis, fluorescence. inhibition, % at 12.2 µM. AID 743126. 370,000 tested, 0.56% active;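 active = inhibition above mean plus 3 SD of compounds lying within the high and low control bounds, cut at about 19% in these data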;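 note: 0% = median of test compound wells and 100% = no enzyme DMSO wells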
PLC-gamma1 inh: PLC-gamma1 (human) inhibition, primary screen; inhibition, % at 12.2 µM; P19174; 370,000 tested, 0.84% active; AID 720700; purified PLC-gamma1, fluorogenic substrate, fluorescence; in the data active = inhibition above about 9.5%
PLC-beta3 inh: blocks human PLC-beta3 enzyme activity; Q01970; Purified PLC-beta3, fluorogenic substrate, fluorescence; inhibition, % at 12.2 µM; 370,000 tested, 0.18% active; AID 720704; in the data active = inhibition above about 11%;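 note: 0% = median of compound wells on plate and 100% = full blocker control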
ARFGAP1 inh: rat ARFGAP1 inhibition; AID 651572; inhibition, % at 16.5 µM; Arfgap1-stimulated ARF1 GTP hydrolysis, GDP FP detection; 360,000 tested, 0.26% active;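 active = inhibition above a per-plate limit, mean inhibition of low control wells plus 3 SD, cut at about 25% in these data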;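 note: 0% = DMSO wells with enzyme and 100% = wells lacking Arfgap1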
Target sequence (Q62848 1-136 limits assumed): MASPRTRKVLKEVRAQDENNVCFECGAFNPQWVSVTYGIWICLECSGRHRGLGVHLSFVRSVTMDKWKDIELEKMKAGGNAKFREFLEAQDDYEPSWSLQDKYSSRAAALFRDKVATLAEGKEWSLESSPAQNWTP
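Material: truncated rat Arfgap1 GAP domain; Incubation: compound-enzyme preincubation 20 min, reaction 120 min, detection 60 min, 25 °C; Read-out: percent inhibition of Arfgap1-stimulated GTP hydrolysis; Technique: FP, GDP Alexa 633 tracer displaced from anti-GDP antibody, 620/688 nm; Controls: No-Arfgap1 wells (100%) versus DMSO full-reaction wells (0%); Replication: single well per compound.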
Starred values were filed as active, the others as inactive; i = inactive; · = no result given. Shown are actives, neighbours in structure and some others; about 1.9% of the full set was active somewhere.

SMILES	ASAP1 inh	sPLA2-III inh	PLC-gamma1 inh	PLC-beta3 inh	ARFGAP1 inh
Cc1ccc(S(=O)(=O)NC(=O)Nc2ccc(N(C)C)cc2)cc1	-84	17	2	-3	-110
O=C(NCCc1ccc(Cl)cc1)C1CCN(S(=O)(=O)c2cccc3nonc23)CC1	8	-5	3	2	1
NC(=O)Nc1cccc2ccccc12	1	2	-12	-15	13
C[C@H]1[C@@H](OC(=O)Nc2ccc(C(F)(F)F)cc2)CC[C@@]23CCCN2C(=O)CCC[C@@H]13	·	-11	1	2	·
Cc1cccc(OCCN2C(=O)C(=O)c3cccc(C)c32)c1	4	7	0	2	-7
Cc1cccc(C)c1NC(=O)C1(C)CSCC(=O)N1CCOc1ccccc1 (stereo not given)	-1	13	12*	11*	4
Cc1cc(N=Nc2ccc(C)c(N=Nc3cc(C)c(N)cc3N)c2)c(N)cc1N	16	13	-13	-22	25*
CC(=O)Oc1ccc([N+](=O)[O-])cc1N1C(=O)c2ccccc2C1=O	10	8	12*	12*	-5
O=C1C(=Cc2ccco2)CCCC1=Cc1ccco1	9	-4	-33	-52	3
Cc1cc(C)c(S(=O)(=O)/N=C2/C=C(Sc3ncn[nH]3)C(=O)c3ccccc32)cc1C	14	-20	12*	-4	-8
O=C(CN(c1cccc(C(F)(F)F)c1)S(=O)(=O)c1ccc(Cl)c([N+](=O)[O-])c1)NCc1ccc(F)cc1	-5	-2	8	11*	4
CNc1ccc(C=C2C=Cc3ccccc32)cc1	16	25*	11*	7	7
CC(C)C[C@H](NC(=O)c1cccs1)C(=O)N1CCC[C@H]1C(=O)NCc1ccccc1	-1	8	2	-1	13
Cc1c(NC(=O)COc2c(F)c(F)c(F)c(F)c2F)c(=O)n(-c2ccccc2)n1C	-7	8	2	1	27*
COC(=O)[C@]12C[C@H](CC(=O)N3CCCC3)C(=O)N(Cc3ccc(Cl)cc3Cl)C1=C[C@H](COCc1ccccc1)O[C@@H]2C	·	-9	5	3	·
COC(=O)C1=C(C)N(Cc2ccccc2C(F)(F)F)C(=NCc2ccc3c(c2)OCO3)NC1c1ccccc1C(F)(F)F (stereo not given)	16	2	4	11*	6
O=C1CC(SC(=S)C2CCCC2=O)C(=O)N1 (stereo not given)	-11	5	12*	-16	7
COc1ccc(CCC(=O)Nc2c(-c3ccc(N(C)C)cc3)[nH][nH]c2=O)cc1	49*	12	-157	-249	-3
COc1cccc2sc(Nc3nc(-c4cc5ccccc5oc4=O)cs3)nc12	23	-4	-17	-27	30*
CC(C)[C@@H]1NC(=O)[C@H]2C[C@@]3(c4ccccc4)c4ccccc4N[C@H]3N2C1=O	·	9	-1	-5	·
COc1ccc(-c2cc(C(F)F)n3ncc(C(=O)n4ccnc4C)c3n2)cc1	-1	25*	-457	i	11
CC1CC(C)CN(CCCNC(=O)C2CCC(=O)N2C2CCCC2)C1 (stereo not given)	-9	2	0	1	32*
Cc1cnn(C(=S)NCc2ccc(Cl)cc2)c1	5	1	13*	9	-3
CC(C)c1ccc(NC(=O)CCNS(=O)(=O)c2cccc3nonc23)cc1	2	-36	14*	8	4
COc1ccc(S(=O)(=O)Nc2cccc3c2O[C@H](CN(C)C(=O)Nc2ccc(C(F)(F)F)cc2)[C@@H](C)CN([C@H](C)CO)C3=O)cc1	3	-34	9.9*	5	-2
SMILES	ASAP1 inh	sPLA2-III inh	PLC-gamma1 inh	PLC-beta3 inh	ARFGAP1 inh
COc1ccc(N2CCN(CCCNC(=O)CCc3cccc(Cl)c3)CC2)cc1	·	-1	-2	2	·
Cc1noc(C)c1S(=O)(=O)N(C)C[C@@H]1OCc2cn(nn2)CCCC(=O)N([C@@H](C)CO)C[C@H]1C	-11	5	12*	9	-1
CCN(CC)c1ccc(N=Nc2ncn[nH]2)cc1	0	-25	3	12*	3
COCCCN1C(=O)[C@H](CC(=O)NCC2CCCCC2)[C@]2(C(=O)OC)CCCCC=C12	·	9	0	0	·
COc1ccc(/C=C/S(=O)(=O)NCc2ccc(F)cc2)c(CNC(=O)OC(C)(C)C)c1	·	-1	0	-5	·
CC(C)(C)OC(=O)NCc1cc(F)ccc1/C=C/S(=O)(=O)NCc1ccccc1	·	-8	-3	1	·
O=C(NC1=N[C@@]2(C=C3CCCCC3n3c(=O)n(-c4ccccc4)c(=O)n32)[C@H](Cc2ccccc2)N1Cc1ccccc1)c1ccccc1 (stereo not given in full)	·	-12	-35	-42	·
Cc1cccc(NC(=O)Cc2c(F)cccc2Cl)n1	0	11	-1	-3	-2
CSCCC(NC(=O)c1ccc([N+](=O)[O-])cc1Cl)C(=O)OCC(=O)C12CC3CC(CC(C3)C1)C2 (stereo not given)	-1	11	7	0	-5
CC1C(O)=C(c2nc3ccccc3[nH]2)C(=N)N1c1ccccc1 (stereo not given)	2	23*	-24	-33	7
COc1cc2c3c(c1)C(C)=CC(C)(C)N3C(=O)C2=O	8	10	-3	-11	-12
COc1ccc(O)c(/C=N/NC(=S)NCCc2ccccc2)c1	5	18	i	i	3
O=C(NCc1ccc(F)cc1)c1cc(C2CCCCN2C(=O)c2ccc3c(c2)CCO3)on1 (stereo not given)	-5	-8	2	2	4
Cc1cccc(C(=O)NCc2ccco2)c1	11	5	-2	-4	-7
Cc1ccccc1NC(=O)Cc1nc(COC(=O)COc2cccc(C)c2C)cs1	15	-68	12*	-11	-3
C#CCNC(=O)C[C@H]1C[C@@]2(C(=O)OC)C(=C[C@H](C(C)(C)C)O[C@@H]2C)N(Cc2ccc3c(c2)OCO3)C1=O	1	17	2	0	4
CN(CCc1ccccc1)C(=O)c1ccc(NC(=O)Cc2ccc(NC(=O)C3CCN(C(=O)C4CC4)CC3)cc2)cc1	-3	-21	-1	0	13
CCCCSc1nnc([C@@H](NC(=O)OC(C)(C)C)C(C)C)o1	10	5	2	6	9
Cc1cnc(C)c(Nc2nc(C(N)Cc3ccc(F)cc3)cs2)n1 (stereo not given)	-7	-4	-5	-11	9
Cc1cccc(NC(=S)N=Nc2c(O)n(CN3CCOCC3)c3ccccc23)c1C	7	23*	7	4	3
Cc1c(C(=O)N/N=C/c2ccccc2)sc(=S)n1C	-1	15	-3	1	26*
CCOC(=O)C1CCCN(CCC(=O)Nc2cc(C)ccc2C)C1 (stereo not given)	17	4	-1	1	1
COc1ccccc1N1CCN(C(=O)c2ccc3c(c2)CCN3S(=O)(=O)c2ccccc2)CC1	-4	-18	11*	-13	17
O=S(=O)(c1ccccc1)N(Cc1nc(-c2ccccc2)no1)C1CCCCC1	10	-5	15*	-13	-5
Nc1c(-c2ccccc2)c(CSc2nc3ccccc3[nH]2)nn1-c1ccc(Cl)cc1	-8	3	12*	4	2
COC(=O)[C@]12C[C@H](CC(=O)NCC3CCCCC3)C(=O)N(Cc3ccc(Cl)cc3Cl)C1=C[C@H](C(C)(C)C)O[C@@H]2C	·	-3	0	2	·
